Test results taken from ChEMBL document CHEMBL1828554, “3,5-dimethylisoxazoles act as acetyl-lysine-mimetic bromodomain ligands” (J Med Chem, 2011).

What was measured:
[1] = target: Bromodomain-containing protein 3 (Homo sapiens) (UniProt Q15059); experiment: Binding affinity to first bromodomain of BRD3 assessed as change in melting temperature at 100 uM by differential scanning fluorimetry
How it was run: (§1)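 Thermal shift by differential scanning fluorimetry on a real-time PCR instrument. Bromodomain protein at 2 μM, compound at 100 μM, in 10 mM HEPES pH 7.5, 500 mM NaCl with SyproOrange dye diluted 1:1000. The observed melting temperature shift was measured in duplicate, and the average was reported.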

[2] = target: Bromodomain testis-specific protein (Homo sapiens) (UniProt Q58F21); experiment: Binding affinity to BRDT assessed as change in melting temperature at 100 uM by differential scanning fluorimetry; how it was run: as §1
[3] = target: Protein polybromo-1 (Homo sapiens) (UniProt Q86U86); experiment: Binding affinity to PB1 assessed as change in melting temperature at 100 uM by differential scanning fluorimetry; how it was run: as §1
[4] = Binding affinity to LOC93349 assessed as change in melting temperature at 100 uM by differential scanning fluorimetry; how it was run: as §1
CREB-binding protein [5] = target: T1, CREB-binding protein (Homo sapiens, UniProt Q92793); experiment: Binding affinity to CREBBP assessed as change in melting temperature at 100 uM by differential scanning fluorimetry; how it was run: as §1
Target sequence in this assay (Q92793 2-2442 limits assumed): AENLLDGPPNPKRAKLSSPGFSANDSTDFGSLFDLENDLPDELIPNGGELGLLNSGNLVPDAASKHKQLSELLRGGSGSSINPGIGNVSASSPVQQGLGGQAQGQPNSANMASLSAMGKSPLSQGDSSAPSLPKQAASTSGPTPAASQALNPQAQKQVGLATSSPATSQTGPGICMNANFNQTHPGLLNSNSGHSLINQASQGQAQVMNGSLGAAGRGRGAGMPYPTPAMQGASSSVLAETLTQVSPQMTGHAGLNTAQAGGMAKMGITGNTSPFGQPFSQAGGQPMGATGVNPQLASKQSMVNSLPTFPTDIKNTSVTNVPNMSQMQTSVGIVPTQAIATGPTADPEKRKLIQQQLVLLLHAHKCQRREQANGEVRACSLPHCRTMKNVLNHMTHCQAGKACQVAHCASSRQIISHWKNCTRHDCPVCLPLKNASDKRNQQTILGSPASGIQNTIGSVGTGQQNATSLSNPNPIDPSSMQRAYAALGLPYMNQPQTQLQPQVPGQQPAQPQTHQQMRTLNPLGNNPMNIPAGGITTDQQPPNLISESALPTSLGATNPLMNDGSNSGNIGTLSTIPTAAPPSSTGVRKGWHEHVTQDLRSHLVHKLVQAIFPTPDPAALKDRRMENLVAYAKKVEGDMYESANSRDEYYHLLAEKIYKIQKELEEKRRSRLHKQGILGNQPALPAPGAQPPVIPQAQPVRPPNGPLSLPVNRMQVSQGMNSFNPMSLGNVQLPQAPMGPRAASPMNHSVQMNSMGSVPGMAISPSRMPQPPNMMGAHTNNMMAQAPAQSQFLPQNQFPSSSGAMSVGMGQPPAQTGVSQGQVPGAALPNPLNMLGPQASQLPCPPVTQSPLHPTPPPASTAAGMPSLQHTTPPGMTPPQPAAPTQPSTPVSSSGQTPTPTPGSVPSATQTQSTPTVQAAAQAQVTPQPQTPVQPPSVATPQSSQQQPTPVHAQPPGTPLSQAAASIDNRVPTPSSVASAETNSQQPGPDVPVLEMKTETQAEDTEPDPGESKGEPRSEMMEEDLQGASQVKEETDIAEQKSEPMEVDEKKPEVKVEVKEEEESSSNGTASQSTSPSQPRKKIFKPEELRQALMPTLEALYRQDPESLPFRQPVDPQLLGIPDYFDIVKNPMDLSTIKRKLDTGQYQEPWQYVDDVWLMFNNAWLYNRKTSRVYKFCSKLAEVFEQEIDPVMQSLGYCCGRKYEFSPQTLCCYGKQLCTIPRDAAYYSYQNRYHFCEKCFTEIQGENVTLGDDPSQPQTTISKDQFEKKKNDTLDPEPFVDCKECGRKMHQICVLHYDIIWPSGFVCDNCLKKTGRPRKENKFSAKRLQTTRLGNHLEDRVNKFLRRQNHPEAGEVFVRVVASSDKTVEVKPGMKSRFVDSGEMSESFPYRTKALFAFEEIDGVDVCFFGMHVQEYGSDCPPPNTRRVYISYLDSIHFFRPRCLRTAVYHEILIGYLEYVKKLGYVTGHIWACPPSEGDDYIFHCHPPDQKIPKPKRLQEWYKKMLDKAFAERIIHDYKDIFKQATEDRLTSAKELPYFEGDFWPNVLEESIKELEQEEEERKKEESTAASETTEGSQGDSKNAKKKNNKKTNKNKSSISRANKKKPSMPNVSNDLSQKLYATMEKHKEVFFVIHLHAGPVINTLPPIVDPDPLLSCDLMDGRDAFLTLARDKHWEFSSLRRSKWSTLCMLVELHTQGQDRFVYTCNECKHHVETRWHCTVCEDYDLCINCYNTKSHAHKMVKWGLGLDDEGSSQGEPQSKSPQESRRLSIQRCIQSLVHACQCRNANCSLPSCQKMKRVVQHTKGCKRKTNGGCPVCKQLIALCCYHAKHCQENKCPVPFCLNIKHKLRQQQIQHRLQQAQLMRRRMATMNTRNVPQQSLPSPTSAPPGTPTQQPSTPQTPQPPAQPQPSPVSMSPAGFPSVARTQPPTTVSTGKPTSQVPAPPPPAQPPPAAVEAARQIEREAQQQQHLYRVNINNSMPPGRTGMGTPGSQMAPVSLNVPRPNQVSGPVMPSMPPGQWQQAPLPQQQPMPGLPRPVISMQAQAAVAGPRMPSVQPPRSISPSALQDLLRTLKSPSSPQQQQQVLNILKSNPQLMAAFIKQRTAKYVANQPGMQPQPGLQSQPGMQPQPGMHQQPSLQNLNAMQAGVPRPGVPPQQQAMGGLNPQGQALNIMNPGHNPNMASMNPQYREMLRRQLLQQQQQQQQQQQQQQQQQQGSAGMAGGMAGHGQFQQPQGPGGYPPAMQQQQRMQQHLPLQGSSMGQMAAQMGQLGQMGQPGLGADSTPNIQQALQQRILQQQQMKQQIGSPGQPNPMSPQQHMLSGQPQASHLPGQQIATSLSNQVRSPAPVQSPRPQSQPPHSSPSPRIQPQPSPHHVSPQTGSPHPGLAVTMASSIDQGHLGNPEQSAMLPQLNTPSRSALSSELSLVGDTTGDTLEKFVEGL

[6] = target: T2, Bromodomain-containing protein 2 (Homo sapiens, UniProt P25440); experiment: Binding affinity to first bromodomain of BRD2 assessed as change in melting temperature at 100 uM by differential scanning fluorimetry; how it was run: as §1
[7] = target: T3, Bromodomain-containing protein 4 (Homo sapiens, UniProt O60885); experiment: Binding affinity to first bromodomain of BRD4 assessed as change in melting temperature at 100 uM by differential scanning fluorimetry; how it was run: as §1
[8] = target: Bromodomain-containing protein 3 (Homo sapiens) (UniProt Q15059); experiment: Binding affinity to second bromodomain of BRD3 assessed as change in melting temperature at 100 uM by differential scanning fluorimetry; how it was run: as §1
CREB-binding protein [9] = target: T1, CREB-binding protein; experiment: Displacement of H3K56Ac from human CREBBP by peptide displacement assay
Target sequence in this assay (Q92793 whole entry): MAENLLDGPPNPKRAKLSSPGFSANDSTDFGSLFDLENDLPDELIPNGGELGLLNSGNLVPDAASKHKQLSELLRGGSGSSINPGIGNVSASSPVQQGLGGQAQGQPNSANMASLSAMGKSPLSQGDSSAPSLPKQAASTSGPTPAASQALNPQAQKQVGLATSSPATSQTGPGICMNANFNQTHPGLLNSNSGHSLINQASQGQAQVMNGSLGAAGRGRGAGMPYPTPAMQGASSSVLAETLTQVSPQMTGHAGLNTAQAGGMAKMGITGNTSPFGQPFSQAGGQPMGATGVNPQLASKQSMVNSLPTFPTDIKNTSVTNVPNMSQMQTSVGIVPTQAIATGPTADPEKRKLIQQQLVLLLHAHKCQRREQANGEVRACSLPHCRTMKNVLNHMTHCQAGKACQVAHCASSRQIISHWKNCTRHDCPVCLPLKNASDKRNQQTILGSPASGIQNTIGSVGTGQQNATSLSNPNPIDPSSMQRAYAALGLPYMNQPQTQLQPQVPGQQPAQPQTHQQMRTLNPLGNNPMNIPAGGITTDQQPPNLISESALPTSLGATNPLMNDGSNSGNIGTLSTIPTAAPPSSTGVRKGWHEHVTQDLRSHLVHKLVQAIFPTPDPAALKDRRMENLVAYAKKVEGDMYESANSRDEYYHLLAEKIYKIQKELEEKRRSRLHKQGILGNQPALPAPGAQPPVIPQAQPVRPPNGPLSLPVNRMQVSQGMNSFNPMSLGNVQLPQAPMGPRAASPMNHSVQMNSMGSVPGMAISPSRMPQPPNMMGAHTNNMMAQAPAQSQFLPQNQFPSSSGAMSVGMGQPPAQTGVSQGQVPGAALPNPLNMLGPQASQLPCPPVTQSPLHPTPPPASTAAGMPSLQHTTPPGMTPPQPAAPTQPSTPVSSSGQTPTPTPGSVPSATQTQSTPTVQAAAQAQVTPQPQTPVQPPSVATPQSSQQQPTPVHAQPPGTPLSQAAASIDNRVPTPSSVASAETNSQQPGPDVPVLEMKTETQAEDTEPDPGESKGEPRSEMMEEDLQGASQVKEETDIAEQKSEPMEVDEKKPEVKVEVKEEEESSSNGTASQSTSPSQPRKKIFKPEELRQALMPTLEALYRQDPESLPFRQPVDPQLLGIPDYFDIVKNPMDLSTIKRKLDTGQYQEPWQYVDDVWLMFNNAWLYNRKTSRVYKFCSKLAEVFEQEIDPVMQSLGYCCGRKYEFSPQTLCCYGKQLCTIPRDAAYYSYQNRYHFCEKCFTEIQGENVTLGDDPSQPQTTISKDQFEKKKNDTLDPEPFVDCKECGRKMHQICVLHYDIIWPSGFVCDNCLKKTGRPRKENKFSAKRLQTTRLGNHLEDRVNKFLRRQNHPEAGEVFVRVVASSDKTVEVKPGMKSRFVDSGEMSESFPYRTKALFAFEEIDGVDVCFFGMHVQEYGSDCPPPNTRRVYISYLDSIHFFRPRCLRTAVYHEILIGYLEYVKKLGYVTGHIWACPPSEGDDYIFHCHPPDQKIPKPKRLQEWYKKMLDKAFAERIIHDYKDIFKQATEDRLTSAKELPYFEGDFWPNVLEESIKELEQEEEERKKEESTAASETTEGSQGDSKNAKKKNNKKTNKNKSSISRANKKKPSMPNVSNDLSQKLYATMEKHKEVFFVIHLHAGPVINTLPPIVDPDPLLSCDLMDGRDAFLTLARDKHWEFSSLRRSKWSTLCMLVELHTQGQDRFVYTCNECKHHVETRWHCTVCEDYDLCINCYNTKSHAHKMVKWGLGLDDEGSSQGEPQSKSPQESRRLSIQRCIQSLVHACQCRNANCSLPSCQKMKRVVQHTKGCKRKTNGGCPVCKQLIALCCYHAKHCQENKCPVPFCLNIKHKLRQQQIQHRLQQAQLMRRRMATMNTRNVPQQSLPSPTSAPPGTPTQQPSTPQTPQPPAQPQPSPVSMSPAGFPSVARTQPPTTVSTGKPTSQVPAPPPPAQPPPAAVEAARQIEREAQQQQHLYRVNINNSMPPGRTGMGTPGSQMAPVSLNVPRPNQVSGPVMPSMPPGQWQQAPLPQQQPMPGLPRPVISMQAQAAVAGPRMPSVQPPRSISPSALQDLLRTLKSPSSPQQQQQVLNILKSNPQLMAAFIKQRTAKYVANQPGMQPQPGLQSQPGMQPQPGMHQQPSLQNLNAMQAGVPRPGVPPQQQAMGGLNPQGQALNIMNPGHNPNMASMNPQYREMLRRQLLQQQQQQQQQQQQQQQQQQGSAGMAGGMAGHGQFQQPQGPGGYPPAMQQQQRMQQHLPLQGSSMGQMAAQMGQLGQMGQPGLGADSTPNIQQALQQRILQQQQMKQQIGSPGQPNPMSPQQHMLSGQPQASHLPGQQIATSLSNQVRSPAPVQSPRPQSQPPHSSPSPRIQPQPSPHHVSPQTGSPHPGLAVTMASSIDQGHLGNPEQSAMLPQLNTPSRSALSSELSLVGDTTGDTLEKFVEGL

[10] = target: T2, Bromodomain-containing protein 2; experiment: Binding affinity to second bromodomain of BRD2 assessed as change in melting temperature at 100 uM by differential scanning fluorimetry; how it was run: as §1
[11] = target: T4, Bromodomain adjacent to zinc finger domain protein 2B (Homo sapiens, UniProt Q9UIF8); experiment: Inhibition of BAZ2B
CREB-binding protein [12] = target: T1, CREB-binding protein; experiment: Inhibition of CREBBP
How it was run: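 AlphaScreen peptide-displacement assay with the CREBBP bromodomain, using a biotinylated H3K56Ac histone peptide as the displaced ligand. Each concentration was run in duplicate on the same plate. IC50 was obtained by sigmoidal curve fitting of the duplicate data and reported with 95% confidence intervals, taken from a single assay.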
Target sequence in this assay (Q92793 whole entry): as above

[13] = target: T3, Bromodomain-containing protein 4; experiment: Displacement of H4Ac4 peptide from first bromodomain of human BRD4 by peptide displacement assay
How it was run: (§2)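 AlphaScreen displacement of a biotinylated tetra-acetylated H4 peptide (SGRGK(Ac)GGK(Ac)GLGK(Ac)GGAK(Ac)RHRK(Biotin)) from the bromodomain. Run in duplicate on one plate.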

[14] = target: T2, Bromodomain-containing protein 2; experiment: Displacement of H4Ac4 peptide from first bromodomain of human BRD2 by peptide displacement assay; how it was run: as §2
[15] = target: T3, Bromodomain-containing protein 4; experiment: Binding affinity to second bromodomain of BRD4 assessed as change in melting temperature at 100 uM by differential scanning fluorimetry; how it was run: as §1
[16] = target: T4, Bromodomain adjacent to zinc finger domain protein 2B; experiment: Binding affinity to BAZ2B assessed as change in melting temperature at 100 uM by differential scanning fluorimetry; how it was run: as §1
[17] = target: Histone acetyltransferase KAT2B (Homo sapiens) (UniProt Q92831); experiment: Binding affinity to PCAF assessed as change in melting temperature at 100 uM by differential scanning fluorimetry; how it was run: as §1

Cc1noc(C)c1-c1ccc2c(c1)CN(C)C(=O)N2
ΔTm [1]: 7.2 °C
ΔTm [2]: 3.2 °C
ΔTm [3]: 0.7 °C
ΔTm [4]: -0.2 °C
ΔTm (CREB-binding protein [5]): 3.8 °C
ΔTm [6]: 5.4 °C
ΔTm [7]: 8 °C
ΔTm [8]: 6.8 °C
IC50 (CREB-binding protein [9]): 3.4 µM
ΔTm [10]: 6.2 °C

CN1CCCC1=O [METHYLPYRROLIDONE]
IC50 [11]: 34 mM
IC50 (CREB-binding protein [12]): 2.3 mM

CCOc1cc(-c2c(C)noc2C)cc(C(C)O)c1 (racemic)
IC50 [13]: 4.8 µM
ΔTm [1]: 8.5 °C
IC50 [14]: 1.6 µM
ΔTm [2]: 3.5 °C
ΔTm [15]: 8 °C
ΔTm [3]: 0 °C
ΔTm [4]: -0.9 °C
ΔTm (CREB-binding protein [5]): 4 °C
ΔTm [6]: 6.1 °C
ΔTm [7]: 8.5 °C
ΔTm [8]: 8.9 °C
IC50 (CREB-binding protein [9]): 28.1 µM
ΔTm [10]: 8.3 °C

CCOc1cc(C(C)=O)cc(-c2c(C)noc2C)c1
IC50 [13]: 7.5 µM
ΔTm [1]: 4.8 °C
IC50 [14]: 2.3 µM
ΔTm [15]: 6.5 °C
ΔTm [3]: -0.3 °C
ΔTm [4]: -1 °C
ΔTm (CREB-binding protein [5]): 3.4 °C
ΔTm [6]: 3.2 °C
ΔTm [7]: 5.1 °C
ΔTm [8]: 6 °C
IC50 (CREB-binding protein [9]): 12.9 µM
ΔTm [10]: 5.3 °C

CC(=O)c1cccc(-c2c(C)noc2C)c1
IC50 [13]: 24.6 µM
ΔTm [1]: 2 °C
IC50 [14]: 6 µM
ΔTm [2]: -0.2 °C
ΔTm [15]: 1.9 °C
ΔTm [3]: -0.3 °C
ΔTm [4]: -0.9 °C
ΔTm (CREB-binding protein [5]): 1.2 °C
ΔTm [6]: 1.3 °C
ΔTm [7]: 2.1 °C
ΔTm [8]: 2.9 °C
IC50 (CREB-binding protein [9]): 55.7 µM
ΔTm [10]: 2.6 °C

CCOC(=O)c1cc(OCC)cc(-c2c(C)noc2C)c1
IC50 [13]: 7.7 µM
ΔTm [1]: 3.6 °C
IC50 [14]: 3.3 µM
ΔTm [2]: 1.1 °C
ΔTm [15]: 3.8 °C
ΔTm [3]: -0.1 °C
ΔTm [4]: -0.2 °C
ΔTm (CREB-binding protein [5]): -0.2 °C
ΔTm [6]: 2.3 °C
ΔTm [7]: 3.7 °C
ΔTm [8]: 3.8 °C
IC50 (CREB-binding protein [9]): 49.4 µM
ΔTm [10]: 3.3 °C

CCOc1cc(C(=O)O)cc(-c2c(C)noc2C)c1
IC50 [13]: 51.2 µM
ΔTm [1]: 2.2 °C
IC50 [14]: 28.2 µM
ΔTm [2]: -0.8 °C
ΔTm [15]: 2.2 °C
ΔTm [3]: -0.1 °C
ΔTm [4]: -1.2 °C
ΔTm (CREB-binding protein [5]): 2.9 °C
ΔTm [6]: 1.1 °C
ΔTm [7]: 2.3 °C
ΔTm [16]: -0.1 °C
ΔTm [17]: -0.5 °C
ΔTm [8]: 2.6 °C
IC50 (CREB-binding protein [9]): 32.2 µM
ΔTm [10]: 2.5 °C

CCOc1cccc(-c2c(C)noc2C)c1
IC50 [13]: 23.2 µM
ΔTm [1]: 2.7 °C
IC50 [14]: 7.4 µM
ΔTm [2]: -0.4 °C
ΔTm [15]: 4 °C
ΔTm [3]: -0.2 °C
ΔTm [4]: -0.9 °C
ΔTm (CREB-binding protein [5]): 0.7 °C
ΔTm [6]: 1.3 °C
ΔTm [7]: 2.8 °C
ΔTm [8]: 4.2 °C
IC50 (CREB-binding protein [9]): 86.9 µM
ΔTm [10]: 3.7 °C

Cc1noc(C)c1-c1ccccc1
IC50 [13]: 84.2 µM
ΔTm [1]: 1.6 °C
IC50 [14]: 34.3 µM
ΔTm [2]: 0 °C
ΔTm [15]: 2.6 °C
ΔTm [3]: 0 °C
ΔTm [4]: -0.6 °C
ΔTm (CREB-binding protein [5]): 0.6 °C
ΔTm [6]: 0.9 °C
ΔTm [7]: 2 °C
ΔTm [16]: -0.1 °C
ΔTm [17]: -0.8 °C
ΔTm [8]: 1.9 °C
IC50 (CREB-binding protein [9]): > 200 µM
ΔTm [10]: 2.1 °C

Cc1noc(C)c1-c1cccc(C(C)O)c1 (racemic)
IC50 [13]: 9.7 µM
ΔTm [1]: 5.3 °C
IC50 [14]: 4.2 µM
ΔTm [2]: 1.6 °C
ΔTm [15]: 6.3 °C
ΔTm [3]: 0.2 °C
ΔTm [4]: -0.8 °C
ΔTm (CREB-binding protein [5]): 1.5 °C
ΔTm [6]: 3.3 °C
ΔTm [7]: 5.4 °C
ΔTm [16]: 0.2 °C
ΔTm [17]: 0 °C
ΔTm [8]: 6.5 °C
IC50 (CREB-binding protein [9]): 45.4 µM
ΔTm [10]: 5.6 °C
